# Test results as given in ChEMBL document CHEMBL3351274, “Sensitization of tumor necrosis factor-related apoptosis-inducing ligand (TRAIL)-resistant primary prostate cancer cells by isoegomaketone from Perilla frutescens” (J Nat Prod, 2014).
# Active and inactive are the calls of the source. No cut-off for these calls is given here.
# Columns and labels:
# [1] = Induction of apoptosis in human RC-58T/h/SA#4 cells assessed as Bax activation at 20 uM after 24 hrs by immunoblotting analysis relative to untreated control; assay type: functional
# Method in brief: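 Cells grown in DMEM/10% FBS at 37 °C, 5% CO2, then treated 24 h with compound (20 μM) with or without TRAIL (100 ng/mL). Whole lysates were used for Bax and Bcl-2. Cytosolic and mitochondrial fractions were prepared with a mitochondria isolation kit for AIF and cytochrome c. Blotting used 10 μg protein/lane, 12% SDS-PAGE, nitrocellulose, overnight primary antibody at 4 °C and ECL detection.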
# Homo sapiens [2] = species on record: Homo sapiens; test: Sensitization of TRAIL-induced apoptosis in human RC-58T/h/SA#4 cells assessed as cytochrome C level in mitochondria at 20 uM after 24 hrs by immunoblotting analysis relative to untreated control; assay type: functional, cell-based
# Method in brief: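 Cells given 20 μM compound and/or 100 ng/mL TRAIL for 24 h. Mitochondrial and cytosolic fractions prepared with a mitochondria isolation kit. Fractions resolved by 12% SDS-PAGE at 10 μg/lane and immunoblotted with anti-cytochrome c or anti-AIF overnight at 4 °C, then HRP secondary and ECL detection.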
# Homo sapiens [3] = species on record: Homo sapiens; test: Induction of apoptosis in human RC-58T/h/SA#4 cells assessed as DR5 expression at 20 uM by immunoblotting analysis relative to untreated control; assay type: functional, cell-based; details: TDE = time-dependent effect
# [4] = Induction of apoptosis in human RC-58T/h/SA#4 cells assessed as DR4 expression at 2.5 uM after 24 hrs by immunoblotting analysis relative to untreated control; assay type: functional
# [5] = Induction of apoptosis in human RC-58T/h/SA#4 cells assessed as DR5 expression at 5 uM after 24 hrs by immunoblotting analysis relative to untreated control; assay type: functional
# [6] = Induction of apoptosis in human RC-58T/h/SA#4 cells assessed as DR4 expression at 20 uM after 6 hrs by immunoblotting analysis relative to untreated control; assay type: functional
# [7] = Induction of apoptosis in human RC-58T/h/SA#4 cells assessed as DR4 expression at 20 uM after 18 hrs by immunoblotting analysis relative to untreated control; assay type: functional
# [8] = Induction of apoptosis in human RC-58T/h/SA#4 cells assessed as DR4 expression at 20 uM after 24 hrs by immunoblotting analysis relative to untreated control; assay type: functional
# [9] = Sensitization of TRAIL-induced apoptosis in human RC-58T/h/SA#4 cells assessed as procaspase-3 activation at 20 uM after 24 hrs by immunoblotting analysis in presence of Dr5 Fc chimera relative to untreated control; assay type: functional
# Method in brief: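 Cells pretreated 2 h with 100 ng/mL DR5 Fc chimera, then given 20 μM compound and/or 100 ng/mL TRAIL for 24 h. Total lysates immunoblotted (12% SDS-PAGE, nitrocellulose) for caspase-3, -8, -9 and PARP cleavage, with HRP secondary and ECL detection.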
# [10] = Induction of apoptosis in human RC-58T/h/SA#4 cells assessed as p53 expression at 40 uM after 24 hrs by immunoblotting analysis relative to untreated control; assay type: functional
# Method in brief: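 RC-58T/h/SA#4 cells (DMEM, 10% FBS, 37 °C, 5% CO2) exposed to the compound over a concentration range or time course. Lysates run on 12% SDS-PAGE at 10 μg protein/lane, transferred to nitrocellulose and blocked with BSA. Blots probed overnight at 4 °C with anti-p53, then HRP secondary antibody, ECL detection; β-actin as loading control.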
# [11] = Induction of apoptosis in human RC-58T/h/SA#4 cells assessed as CHOP expression at 5 uM after 24 hrs by immunoblotting analysis relative to untreated control; assay type: functional
# Method in brief: (§1)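 RC-58T/h/SA#4 cells seeded at 5 × 10^4 cells/mL and cultured 24 h, then given compound across a concentration series or at fixed dose over a time course. Lysates were quantified by BCA. 10 μg protein/lane run on 12% SDS-PAGE and transferred to nitrocellulose. Blots probed for p53, CHOP and β-actin with HRP secondary and ECL.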
# [12] = Induction of apoptosis in human RC-58T/h/SA#4 cells assessed as CHOP expression at 40 uM after 24 hrs by immunoblotting analysis relative to untreated control; assay type: functional; method in brief: as §1
# [13] = Induction of apoptosis in human RC-58T/h/SA#4 cells assessed as p53 expression at 20 uM after 3 hrs by immunoblotting analysis relative to untreated control; assay type: functional; method in brief: as §1
# [14] = Induction of ROS generation in human RC-58T/h/SA#4 cells at 20 uM after 30 mins by flow cytometry (reference value: 1.9%); assay type: functional
# Homo sapiens [15] = species on record: Homo sapiens; test: Sensitization of TRAIL-induced cytotoxicity against human RC-58T/h/SA#4 cells assessed as cell viability at 5 to 20 uM after 24 hrs by SRB assay; assay type: functional, cell-based
# Method in brief: (§2)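 Cells seeded at 5 × 10^4 cells/mL, grown in DMEM with 10% FBS, and given the compound with or without 100 ng/mL TRAIL for 24 h at 37 °C, 5% CO2. RWPE-1 tested at 20 μM. Cells fixed in 12% TCA for 1 h at 4 °C, stained 1 h with 0.4% SRB, washed in 1% acetic acid, dye dissolved in 10 mM Tris and absorbance read. Three experiments, means ± SD.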
# [16] = Sensitization of TRAIL-induced cytotoxicity against human RWPE1 cells assessed as cell viability at 20 uM after 24 hrs by SRB assay; assay type: cell-based; details: rwpe-1, 24 h; method in brief: as §2
# Homo sapiens [17] = species on record: Homo sapiens; test: Sensitization of TRAIL-induced apoptosis in human RC-58T/h/SA#4 cells assessed as condensation of chromatin at 20 uM after 24 hrs by Hoechst 33258 staining-based fluorescence microscopy; assay type: functional, cell-based
# Method in brief: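 Cells seeded at 1 × 10^6/well and given 20 μM compound and/or 100 ng/mL TRAIL for 24 h. Cells fixed in 1% glutaraldehyde and stained with 5 μg/mL Hoechst 33258 for 10 min at room temperature. Nuclear fragmentation and chromatin condensation scored by fluorescence microscopy at ×400.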
# [18] = Sensitization of TRAIL-induced apoptosis in human RC-58T/h/SA#4 cells assessed as accumulation at Sub-G1 phase at 20 uM after 24 hrs by annexin-V/propidium iodide staining-based flow cytometry in presence of pan-caspase inhibitor z-VAD-fmk (reference value: 4.8%); assay type: functional
# [19] = Sensitization of TRAIL-induced apoptosis in human RC-58T/h/SA#4 cells assessed as procaspase-9 activation at 20 uM after 24 hrs by immunoblotting analysis relative to untreated control; assay type: functional
# Method in brief: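 Cells seeded at 5 × 10^4 cells/mL and cultured 24 h, then given 20 μM compound and/or 100 ng/mL TRAIL for 24 h. Whole-cell lysate made in Tris/NaCl/EDTA/NaF/pyrophosphate/PMSF/aprotinin buffer, 30 min on ice, protein measured by BCA. 12% SDS-PAGE at 10 μg/lane, nitrocellulose blot, primary antibodies (caspase-3, -8, -9, Bax, Bcl-2, PARP) overnight at 4 °C, HRP secondary, ECL.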
# Homo sapiens [20] = species on record: Homo sapiens; test: Sensitization of TRAIL-induced apoptosis in human RC-58T/h/SA#4 cells assessed as cell viability at 20 uM after 24 hrs by SRB assay in presence of NAC
structure (smiles),measurement,setting,value
CC(C)/C=C/C(=O)c1ccoc1,Ratio,[1],1.5
same,Ratio,Homo sapiens [2],0.5
same,Activity,Homo sapiens [3],tde
same,Ratio,[4],1.1
same,Ratio,[5],1.1
same,Ratio,[6],1.1
same,Ratio,[7],1.1
same,Ratio,[8],1
same,Ratio,[9],0.9
same,Ratio,[10],2.4
same,Ratio,[11],1.3
same,Ratio,[12],2
same,Ratio,[13],1
same,Activity,[14],2.9%
same,Activity,Homo sapiens [15],Active
same,Activity,[16],Toxic
same,Activity,Homo sapiens [17],Active
same,Activity,[18],14.4%
same,Ratio,[19],0.5
same,Activity,Homo sapiens [20],inactive
